In ChEMBL document CHEMBL3877264, “Quinolidene-rhodanine conjugates: Facile synthesis and biological evaluation” (Eur J Med Chem, 2017):
Values after ≈ are worked out from the molar mass of the structure shown.

Assays:
Format in all cases: functional
[1] = tested on: Mycobacterium tuberculosis; assay: Growth inhibition of Mycobacterium tuberculosis H37Ra ATCC 25177 at dormant stage measured after 12 days by XTT dye based two fold dilution method; details: H37Ra ATCC 25177, 288 h
Procedure, shortened: (§1)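 MTB H37Ra was grown in Dubos medium, then exposed in Mycobacterium pheli minimal medium (pH 6.6) to compounds dissolved in DMSO. The assay ended on day 8 (active) or day 12 (dormant). Viable cells were measured by XTT reduction menadione assay at 470 nm, blank-corrected, relative to vehicle control. Triplicates were expressed as mean ± SD. MIC came from dose-response curves.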

Staphylococcus aureus [2] = assay: Antibacterial activity against of Staphylococcus aureus NCIM 2010 measured after 12 hrs; details: NCIM 2010, 12 h
Procedure, shortened: (§2)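 Bacteria grown in LB at 37 °C and 180 rpm to OD 1. Compounds added to wells, then 0.1% inoculum of 1 OD culture (620 nm). Growth read as OD at 620 nm after 8 h for gram-negative and after 12 h for gram-positive strains.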

[3] = tested on: Mycobacterium tuberculosis; assay: Growth inhibition of Mycobacterium bovis BCG ATCC 35743 at dormant stage measured after 12 days by nitrate reductase dye based two fold dilution method; details: BCG str. ATCC 35743, 288 h
Procedure, shortened: (§3)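 M. bovis BCG was grown in Dubos medium and assayed in Mycobacterium pheli minimal medium (pH 6.6), with compounds from DMSO stocks. Incubation lasted 8 days for active and 12 days for dormant cultures. Viability was read by nitrate reductase at 540 nm against cell-free blanks, with vehicle set as 100% growth. Primary screen was at 30, 10 and 3 µg/ml, in triplicate, mean ± SD. MIC was taken from dose-response curves.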

Escherichia coli [4] = assay: Growth inhibition of Escherichia coli NCIM 2688 at 30 ug/ml measured after 8 hrs relative to control; details: NCIM 2688, 8 h, read-out: GI; procedure, shortened: as §2
Escherichia coli [5] = assay: Antibacterial activity against Escherichia coli NCIM 2688 measured after 8 hrs; details: NCIM 2688, 8 h; procedure, shortened: as §2
[6] = tested on: Mycobacterium tuberculosis; assay: Growth inhibition of Mycobacterium bovis BCG ATCC 35743 at dormant stage at 30 ug/ml measured after 12 days by nitrate reductase dye based two fold dilution method relative to control; details: BCG str. ATCC 35743, 288 h, read-out: GI; procedure, shortened: as §3
Aspergillus niger = assay: Antifungal activity against Aspergillus niger NCIM 1196 by standard agar method
Procedure, shortened: (§4)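 MICs determined by standard agar method; DMSO as solvent control.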

Escherichia coli [7] = assay: Growth inhibition of Escherichia coli NCIM 2688 at 3 ug/ml measured after 8 hrs relative to control; details: NCIM 2688, 8 h, read-out: GI; procedure, shortened: as §2
Bacillus subtilis [8] = assay: Growth inhibition of Bacillus subtilis NCIM 2079 at 30 ug/ml measured after 12 hrs relative to control; details: NCIM 2079, 12 h, read-out: GI; procedure, shortened: as §2
Candida albicans = assay: Antifungal activity against Candida albicans NCIM 3471 by standard agar method; procedure, shortened: as §4
Pseudomonas fluorescens [9] = assay: Growth inhibition of Pseudomonas fluorescens NCIM 2036 at 10 ug/ml measured after 8 hrs relative to control; details: NCIM 2036, 8 h, read-out: GI; procedure, shortened: as §2
Staphylococcus aureus [10] = assay: Growth inhibition of Staphylococcus aureus NCIM 2010 at 30 ug/ml measured after 12 hrs relative to control; details: NCIM 2010, 12 h, read-out: GI; procedure, shortened: as §2
[11] = tested on: Mycobacterium tuberculosis; assay: Growth inhibition of Mycobacterium bovis BCG ATCC 35743 at dormant stage at 3 ug/ml measured after 12 days by nitrate reductase dye based two fold dilution method relative to control; details: BCG str. ATCC 35743, 288 h, read-out: GI; procedure, shortened: as §3
Pseudomonas fluorescens [12] = assay: Growth inhibition of Pseudomonas fluorescens NCIM 2036 at 3 ug/ml measured after 8 hrs relative to control; details: NCIM 2036, 8 h, read-out: GI; procedure, shortened: as §2
[13] = tested on: Mycobacterium tuberculosis; assay: Growth inhibition of Mycobacterium bovis BCG ATCC 35743 at dormant stage at 10 ug/ml measured after 12 days by nitrate reductase dye based two fold dilution method relative to control; details: BCG str. ATCC 35743, 288 h, read-out: GI; procedure, shortened: as §3
Pseudomonas fluorescens [14] = assay: Antibacterial activity against Pseudomonas fluorescens NCIM 2036 measured after 8 hrs; details: NCIM 2036, 8 h; procedure, shortened: as §2
Escherichia coli [15] = assay: Growth inhibition of Escherichia coli NCIM 2688 at 10 ug/ml measured after 8 hrs relative to control; details: NCIM 2688, 8 h, read-out: GI; procedure, shortened: as §2
Staphylococcus aureus [16] = assay: Growth inhibition of Staphylococcus aureus NCIM 2010 at 3 ug/ml measured after 12 hrs relative to control; details: NCIM 2010, 12 h, read-out: GI; procedure, shortened: as §2
Staphylococcus aureus [17] = assay: Growth inhibition of Staphylococcus aureus NCIM 2010 at 10 ug/ml measured after 12 hrs relative to control; details: NCIM 2010, 12 h, read-out: GI; procedure, shortened: as §2
[18] = Antifungal activity against Cryptococcus neoformans NCIM 576 by standard agar method; procedure, shortened: as §4
Bacillus subtilis [19] = assay: Growth inhibition of Bacillus subtilis NCIM 2079 at 3 ug/ml measured after 12 hrs relative to control; details: NCIM 2079, 12 h, read-out: GI; procedure, shortened: as §2
[20] = tested on: Mycobacterium tuberculosis; assay: Growth inhibition of Mycobacterium bovis BCG ATCC 35743 at active stage measured after 8 days by nitrate reductase dye based two fold dilution method; details: BCG str. ATCC 35743, 192 h; procedure, shortened: as §3
Bacillus subtilis [21] = assay: Antibacterial activity against Bacillus subtilis NCIM 2079 measured after 12 hrs; details: NCIM 2079, 12 h; procedure, shortened: as §2
Aspergillus flavus = assay: Antifungal activity against Aspergillus flavus NCIM 539 by standard agar method; procedure, shortened: as §4
Bacillus subtilis [22] = assay: Growth inhibition of Bacillus subtilis NCIM 2079 at 10 ug/ml measured after 12 hrs relative to control; details: NCIM 2079, 12 h, read-out: GI; procedure, shortened: as §2
[23] = tested on: Mycobacterium tuberculosis; assay: Growth inhibition of Mycobacterium tuberculosis H37Ra ATCC 25177 at active stage measured after 8 days by XTT dye based two fold dilution method; details: H37Ra ATCC 25177, 192 h; procedure, shortened: as §1
Pseudomonas fluorescens [24] = assay: Growth inhibition of Pseudomonas fluorescens NCIM 2036 at 30 ug/ml measured after 8 hrs relative to control; details: NCIM 2036, 8 h, read-out: GI; procedure, shortened: as §2
[25] = Antifungal activity against Fusarium oxysporum NCIM 1332 by standard agar method; procedure, shortened: as §4

SMILES	IC50 [1]	IC90 [1]	MIC (Staphylococcus aureus [2])	IC50 [3]	IC90 [3]	inhibition of growth at 30 µg/mL (Escherichia coli [4])	MIC (Escherichia coli [5])	inhibition of growth at 30 µg/mL [6]	MIC (Aspergillus niger)	inhibition of growth at 3 µg/mL (Escherichia coli [7])	inhibition of growth at 30 µg/mL (Bacillus subtilis [8])	MIC (Candida albicans)	inhibition of growth at 10 µg/mL (Pseudomonas fluorescens [9])	inhibition of growth at 30 µg/mL (Staphylococcus aureus [10])	inhibition of growth at 3 µg/mL [11]	inhibition of growth at 3 µg/mL (Pseudomonas fluorescens [12])	inhibition of growth at 10 µg/mL [13]	MIC (Pseudomonas fluorescens [14])	inhibition of growth at 10 µg/mL (Escherichia coli [15])	inhibition of growth at 3 µg/mL (Staphylococcus aureus [16])	other results
Cc1ccc2cc(/C=C3\SC(=S)N(CC(=O)O)C3=O)c(Cl)nc2c1	> 30 mg/L	> 30 mg/L	> 30 mg/L	> 30 mg/L	> 30 mg/L	-12.5%	> 30 mg/L	11.4%	75 mg/L (≈ 198 µM)	1.9%	2.96%	125 mg/L (≈ 330 µM)	-10.7%	-16%	22.7%	-11.5%	22.4%	> 30 mg/L	2.04%	-13.1%	inhibition of growth at 10 µg/mL (Staphylococcus aureus [17]): -23.6%; MIC [18]: 150 mg/L (≈ 396 µM); inhibition of growth at 3 µg/mL (Bacillus subtilis [19]): 2.07%; IC50 [20]: > 30 mg/L; IC90 [20]: > 30 mg/L; MIC (Bacillus subtilis [21]): > 30 mg/L; MIC (Aspergillus flavus): 100 mg/L (≈ 264 µM); inhibition of growth at 10 µg/mL (Bacillus subtilis [22]): -1.27%; IC50 [23]: > 30 mg/L; IC90 [23]: > 30 mg/L; inhibition of growth at 30 µg/mL (Pseudomonas fluorescens [24]): -8.32%; MIC [25]: 125 mg/L (≈ 330 µM)
Cc1ccc2nc(Cl)c(/C=C3\SC(=S)NC3=O)cc2c1	> 30 mg/L	> 30 mg/L	> 30 mg/L	> 30 mg/L	> 30 mg/L	-7.51%	> 30 mg/L	-24.3%	125 mg/L (≈ 390 µM)	-7.51%	-16.6%	175 mg/L (≈ 545 µM)	17.5%	-44%	-19.3%	23.9%	-18.4%	> 30 mg/L	-6.34%	-49.2%	inhibition of growth at 10 µg/mL (Staphylococcus aureus [17]): -30.8%; MIC [18]: 150 mg/L (≈ 468 µM); inhibition of growth at 3 µg/mL (Bacillus subtilis [19]): -8.73%; IC50 [20]: > 30 mg/L; IC90 [20]: > 30 mg/L; MIC (Bacillus subtilis [21]): > 30 mg/L; MIC (Aspergillus flavus): 125 mg/L (≈ 390 µM); inhibition of growth at 10 µg/mL (Bacillus subtilis [22]): -3.58%; IC50 [23]: > 30 mg/L; IC90 [23]: > 30 mg/L; inhibition of growth at 30 µg/mL (Pseudomonas fluorescens [24]): 18.4%; MIC [25]: 100 mg/L (≈ 312 µM)
Cc1ccc2cc(/C=C3\SC(=S)NC3=O)c(Cl)nc2c1	> 30 mg/L	> 30 mg/L	> 30 mg/L	> 30 mg/L	> 30 mg/L	12.9%	> 30 mg/L	11.4%	75 mg/L (≈ 234 µM)	13.8%	-9.15%	100 mg/L (≈ 312 µM)	27.1%	6.45%	11.4%	-8.82%	15%	> 30 mg/L	11.3%	-13.7%	inhibition of growth at 10 µg/mL (Staphylococcus aureus [17]): -4.88%; MIC [18]: 50 mg/L (≈ 156 µM); inhibition of growth at 3 µg/mL (Bacillus subtilis [19]): -2.83%; IC50 [20]: > 30 mg/L; IC90 [20]: > 30 mg/L; MIC (Bacillus subtilis [21]): > 30 mg/L; MIC (Aspergillus flavus): 50 mg/L (≈ 156 µM); inhibition of growth at 10 µg/mL (Bacillus subtilis [22]): -4.08%; IC50 [23]: > 30 mg/L; IC90 [23]: > 30 mg/L; inhibition of growth at 30 µg/mL (Pseudomonas fluorescens [24]): 12.2%; MIC [25]: 100 mg/L (≈ 312 µM)
